The test system of experiment [1] is Leishmania tropica. Nature of the experiment: Percentage of growth inhibition of multidrug resistance Leishmania tropica Lines at 15 uM. The format is functional. Summed up: (§1)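 Log-phase MDR promastigotes were plated at 3 × 10⁵ cells/well in RPMI 1640-modified medium with 20% FBS and 150 µM DNM. Sesquiterpenes (DMSO stocks diluted in medium) were added and cells kept 72 h at 28 °C. MTT was added for 4 h, formazan dissolved in 20% SDS and A540 read. Growth inhibition is relative to DNM-treated controls without modulator.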

Experiment [2] deals with Leishmania tropica. Put plainly: Percent growth inhibition of wild type Leishmania tropica at 1 uM. Type of experiment: functional. Put shortly: (§2)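 Intrinsic toxicity on the wild-type L. tropica LRC clone, with no DNM present. Log-phase promastigotes were plated at 3 × 10⁵ cells/well in RPMI 1640-modified medium with 20% FBS, with sesquiterpene diluted from DMSO stocks, for 72 h at 28 °C. MTT was added for 4 h, then 20% SDS, and A540 read. Percent growth inhibition is taken against untreated control absorbance.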

The subject of experiment [3] is Leishmania tropica. Nature of the experiment: Percentage of growth inhibition of multidrug resistance Leishmania tropica Lines at 3 uM. The format is functional. Summed up:
as §1

The subject of experiment [4] is Leishmania tropica. Nature of the experiment: Percentage of growth inhibition of multidrug resistance Leishmania tropica Lines at 7 uM; Value ranges from 0 to 6%. The format is functional. Summed up: as §1
Experiment [5] concerns Leishmania tropica. Put plainly: Percentage of growth inhibition of wild type Leishmania tropica lines at 7 uM; Value ranges from 0 to 6%. Type of experiment: functional. Put shortly:
as §2

The subject of experiment [6] is Leishmania tropica. Put plainly: (§3) Percentage of growth inhibition of wild type Leishmania tropica lines at 15 uM. Type of experiment: functional. Summed up:
as §2

Experiment [7] relates to Leishmania tropica. Nature of the experiment: Percentage of growth inhibition of wild type Leishmania tropica lines at 3 uM; Value ranges from 0 to 6%. The format is functional. Put shortly: as §2
In experiment [8] the test system is Leishmania tropica. Nature of the experiment: Percentage of growth inhibition of multidrug resistance Leishmania tropica Lines at 1 uM. The format is functional. Put shortly: as §1
Experiment [9] deals with Leishmania tropica. Nature of the experiment: Percentage of growth inhibition of multidrug resistance Leishmania tropica Lines at 1 uM. The format is functional. Summed up:
as §1

In experiment [10] the test system is Leishmania tropica. The description is as §3. Type of experiment: functional. Put shortly:
(§4)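 WT L. tropica LRC-strain promastigotes (log phase, RPMI 1640-modified medium + 20% heat-inactivated FBS, 28 °C) seeded at 3 × 10⁵ cells/well and exposed without DNM to sesquiterpenes diluted from DMSO stocks. After 72 h at 28 °C, MTT (5 mg/mL in PBS) was added for 4 h, formazan dissolved in 20% SDS, A540 read. Growth inhibition (%) calculated relative to untreated control absorbance.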
This is another data set of the same source.

The subject of experiment [11] is Leishmania tropica. Put plainly: Percentage of growth inhibition of wild type Leishmania tropica Lines at 3 uM. Type of experiment: functional. Put shortly:
as §2

Experiment [12] deals with Leishmania tropica. Put plainly: Concentration required to inhibit the growth of multidrug resistance Leishmania tropica Line in the presence of DNM at 7 uM. The format is functional, organism-based.
Experiment [13] relates to Leishmania tropica. Nature of the experiment: Ratio of IC50 of the multidrug resistance Leishmania tropica Line to that of IC50 of the wild type line at 7 uM. Type of experiment: functional. Summed up:
(§5)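 Resistance index is the DNM IC50 in the MDR L. tropica line divided by the DNM IC50 in the wild-type line. MDR IC50s were obtained with sesquiterpene at 7 or 15 µM. Growth was read by 72 h MTT assay at 28 °C. Data are from three independent experiments.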

Experiment [14] relates to Leishmania tropica. Put plainly: Percentage of growth inhibition of wild type Leishmania tropica Lines at 7 uM. Type of experiment: functional. Put shortly: as §4
For experiment [15], the system named is Leishmania tropica. Put plainly: Concentration required to inhibit the growth of multidrug resistance Leishmania tropica Line in the presence of DNM at 15 uM. Type of experiment: functional, organism-based.
Experiment [16] deals with Leishmania tropica. Put plainly: Ratio of IC50 of the multidrug resistance Leishmania tropica Line to that of IC50 of the wild type line at 15 uM. Type of experiment: functional. Summed up: as §5
The test system of experiment [17] is Leishmania tropica. Put plainly: Percentage of growth inhibition of multidrug resistance Leishmania tropica Lines at 7 uM. The format is functional. Summed up: as §1
The test system of experiment [18] is Leishmania tropica. Put plainly: Percentage of growth inhibition of multidrug resistance Leishmania tropica Lines at 3 uM. The format is functional. Put shortly: as §1
Experiment [19] relates to Leishmania tropica. Put plainly: Percentage of growth inhibition of multidrug resistance Leishmania tropica Lines at 15 uM; Value ranges from 0 to 6%. Type of experiment: functional. Summed up: as §1
In experiment [20] the test system is Leishmania tropica. Put plainly: Percentage of growth inhibition of wild type Leishmania tropica Lines at 7 uM. Type of experiment: functional. Put shortly:
as §2

For experiment [21], the system named is Leishmania tropica. Nature of the experiment: Percentage of growth inhibition of wild type Leishmania tropica Lines at 3 uM. The format is functional. Summed up:
as §4

A value given as a limit tells only on which side of the number the result lay.

As a reminder, the inhibition is the change of the read-out against control, counted positive when it falls. High values mean strong suppression, low ones little suppression. `COc1ccc(C(=O)O[C@@H]2C3C[C@H](OC(=O)c4ccco4)[C@]4(C)[C@@H](OC(C)=O)[C@@H](OC(=O)c5ccccc5)C[C@](C)(O)C24OC3(C)C)cc1` (stereo partly drawn): the figures for the inhibition at 15 µM in the experiment on Leishmania tropica [1] and with Leishmania tropica [6] were 11.8% and < 6%, respectively. Moreover, the inhibition at 1 µM in the experiment on Leishmania tropica [2] and with Leishmania tropica [8] was < 6% each time. Moreover, the inhibition at 3 µM in the experiment with Leishmania tropica [3] and in the experiment on Leishmania tropica [7] was 6% in each case. For the same compound, the inhibition at 7 µM in the experiment with Leishmania tropica [4] and with Leishmania tropica [5] was 6% throughout.

A word on the IC50: it is the concentration that gives 50% inhibition. For `CC(=O)O[C@H]1C[C@](C)(O)C23OC(C)(C)C(C[C@H](OC(=O)c4ccco4)[C@]2(C)[C@H]1OC(C)=O)[C@H]3OC(=O)c1ccco1` (stereo partly drawn), the inhibition at 15 µM in the experiment on Leishmania tropica [1] was determined as 94.4%; in the experiment with Leishmania tropica [10] it was 15.2%. Further, the inhibition at 1 µM with Leishmania tropica [2] was < 6%; in the experiment on Leishmania tropica [9], 24.5%. For the same compound, the inhibition at 3 µM with Leishmania tropica [11] is < 6%; with Leishmania tropica [18], 83.5%. For the same compound, the IC50 amounted to 30 µM in the experiment with Leishmania tropica [12] and 9 µM in the experiment with Leishmania tropica [15]. Further, the results for the RI in the experiment with Leishmania tropica [13] and with Leishmania tropica [16] were 7.8 and 2.3, respectively. The inhibition at 7 µM in the experiment on Leishmania tropica [14] came to 9.7%; in the experiment on Leishmania tropica [17], 90.9%.

As for `CC(=O)O[C@@H]1C2C[C@H](OC(=O)c3ccco3)[C@]3(C)[C@@H](OC(C)=O)[C@@H](OC(=O)c4ccco4)C[C@](C)(O)C13OC2(C)C` (stereo partly drawn), the inhibition at 1 µM in the experiment on Leishmania tropica [2] and in the experiment with Leishmania tropica [8] was < 6% in each case. Further, the results for the inhibition at 3 µM with Leishmania tropica [3] and with Leishmania tropica [11] were 6% and < 6%, respectively. In addition, the inhibition at 7 µM is 6% in the experiment with Leishmania tropica [4] and < 6% with Leishmania tropica [20]. Moreover, the inhibition at 15 µM was < 6% in the experiment on Leishmania tropica [6] and 6% in the experiment with Leishmania tropica [19].

For the compound `CC(=O)O[C@H]1[C@@H](OC(=O)c2ccccc2)C[C@](C)(O)C23OC(C)(C)C(C[C@H](OC(=O)c4ccco4)[C@]12C)[C@H]3OC(=O)c1ccc([N+](=O)[O-])cc1` (stereo partly drawn), the inhibition at 15 µM with Leishmania tropica [1] came out at 51.1%; in the experiment with Leishmania tropica [10] it was 10.8%. In addition, the figures for the inhibition at 1 µM with Leishmania tropica [2] and in the experiment on Leishmania tropica [9] were < 6% and 6.4%, respectively. Further, the inhibition at 7 µM in the experiment on Leishmania tropica [5] turned out to be 6%; in the experiment with Leishmania tropica [17], 26.4%. The values for the inhibition at 3 µM in the experiment on Leishmania tropica [7] and with Leishmania tropica [18] were 6% and 13.5%, respectively.

For `CC(=O)OC[C@@]12[C@@H](OC(C)=O)[C@@H](OC(C)=O)[C@@H]3OC(=O)[C@H](C)[C@@H](C)c4ncccc4C(=O)OC[C@@]4(C)OC1([C@H](OC(C)=O)C4[C@H](OC(C)=O)[C@@H]2OC(C)=O)[C@@]3(C)O`, the inhibition at 1 µM in the experiment on Leishmania tropica [2] and with Leishmania tropica [8] was < 6% in each case. The inhibition at 3 µM in the experiment on Leishmania tropica [3] and in the experiment with Leishmania tropica [11] was < 6% throughout. Also, the inhibition at 7 µM in the experiment on Leishmania tropica [4] is 6%; in the experiment with Leishmania tropica [20], < 6%. The inhibition at 15 µM in the experiment on Leishmania tropica [6] was < 6%; in the experiment with Leishmania tropica [19] it was 6%.

For the compound `CC(=O)OC[C@]12[C@@H](OC(=O)c3ccccc3)CC3[C@@H](OC(=O)c4ccccc4)C1(OC3(C)C)[C@@](C)(O)C[C@H](OC(C)=O)[C@@H]2OC(C)=O` (stereo partly drawn), the values for the inhibition at 15 µM in the experiment on Leishmania tropica [1] and in the experiment on Leishmania tropica [10] were 90.9% and 15.2%, respectively. Further, the inhibition at 1 µM with Leishmania tropica [2] was < 6%; in the experiment on Leishmania tropica [9], 18%. Further, the IC50 was determined as 39 µM with Leishmania tropica [12] and 20 µM with Leishmania tropica [15]. The values for the RI in the experiment on Leishmania tropica [13] and with Leishmania tropica [16] were 10.2 and 5.2, respectively. Further, the results for the inhibition at 3 µM in the experiment on Leishmania tropica [21] and with Leishmania tropica [18] were 6.9% and 77.5%, respectively. Besides, the inhibition at 7 µM turned out to be 11% with Leishmania tropica [14] and 89.9% in the experiment with Leishmania tropica [17].

Consider `CC(=O)OC[C@]12[C@@H](OC(=O)c3ccco3)CC3[C@@H](OC(=O)c4ccco4)C1(OC3(C)C)[C@@](C)(O)C[C@H](OC(C)=O)[C@@H]2OC(C)=O` (stereo partly drawn), for which the inhibition at 15 µM was determined as 94.3% in the experiment on Leishmania tropica [1] and 7.2% with Leishmania tropica [10]. The inhibition at 1 µM with Leishmania tropica [2] was < 6%; with Leishmania tropica [9], 25.7%. The inhibition at 3 µM was < 6% in the experiment on Leishmania tropica [11] and 79.6% in the experiment with Leishmania tropica [18]. Further, the concentration for half-maximal inhibition (IC50) in the experiment with Leishmania tropica [12] came out at 33.3 µM; with Leishmania tropica [15], 11 µM. Further, the RI was found to be 8.7 with Leishmania tropica [13] and 2.9 in the experiment with Leishmania tropica [16]. The inhibition at 7 µM with Leishmania tropica [20] is < 6%; with Leishmania tropica [17], 89.5%.

For the origin of these results see ChEMBL document CHEMBL1148393, “SAR studies of dihydro-beta-agarofuran sesquiterpenes as inhibitors of the multidrug-resistance phenotype in a Leishmania tropica line overexpressing a P-glycoprotein-like transporter” (J Med Chem, 2004).
